OXTR potentiator: human OXTR potentiators, primary screen, fluorescence, CHO-OTR cells, Fluo-8 calcium; Fluo-8 calcium fluorescence, potentiator mode; 0% = oxytocin EC15, 100% = EC100; 0.061% of 320,000 active; activation, % at 3 µM;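 active = activation above that plate's cutoff, the mean activation of tested compounds plus 3 SD, cut at about 6.6% in these data, passing the limit was not always enough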;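 also: 100% uses oxytocin at 75 nM as the full agonist control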
Target sequence (P30559 whole entry, looked up): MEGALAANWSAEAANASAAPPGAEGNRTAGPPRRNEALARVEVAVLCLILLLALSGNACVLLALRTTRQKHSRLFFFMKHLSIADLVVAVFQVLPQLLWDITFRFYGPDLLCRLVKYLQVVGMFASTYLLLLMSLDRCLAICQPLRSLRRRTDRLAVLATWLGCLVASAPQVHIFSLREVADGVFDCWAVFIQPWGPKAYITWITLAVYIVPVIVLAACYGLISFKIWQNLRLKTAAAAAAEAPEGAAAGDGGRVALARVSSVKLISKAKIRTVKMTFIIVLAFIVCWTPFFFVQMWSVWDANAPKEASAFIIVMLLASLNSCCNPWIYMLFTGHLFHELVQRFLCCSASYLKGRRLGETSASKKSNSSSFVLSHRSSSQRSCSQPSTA
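Assay system: CHO cell line stably expressing human OTR. Reagent: EC15 oxytocin agonist. Dosing: single dose, 3.0 µM nominal final compound concentration. Timing: compound 6 min at room temperature before oxytocin, 100 s read. Signal: kinetic Fluo-8 calcium fluorescence. Controls: oxytocin EC15 low and EC100 high.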
V1R ag counter: agonists of human V1a receptor, primary screen, counter-screen for OXTR agonist project, fluorescence, CHO-V1R cells | Fluo-8 calcium fluorescence, agonist mode; 0% DMSO, 100% 3 nM vasopressin | activation, % at 3 µM | 0.25% of 320,000 active | AID 2797, 2010;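 active = activation above the mean activation of all tested compounds plus 3 SD, per screening run, cut at about 20% in these data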;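 also: signal is peak over basal fluorescence ratio across a 100 second FLIPR read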
OXTR agonist: human OXTR agonists, primary screen, fluorescence, CHO-OTR cells, Fluo-8 calcium | activation, % at 3 µM | Oxytocin receptor (Homo sapiens), P30559 | 0.32% of 320,000 active | Fluo-8 calcium fluorescence; normalized: DMSO 0%, oxytocin 100%;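 active = activation above the mean of all tested compounds plus 3 SD, cutoff set per screening run, cut at about 20% in these data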;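 also: peak over basal fluorescence ratio from a 100 s FLIPR kinetic read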
OX1R antag-1: OX1R (HCRTR1) antagonists, primary screen, fluorescence, CHO/OX1R cells, Fluo-8 calcium, orexin A; Orexin/Hypocretin receptor type 1 (Homo sapiens), O43613; Fluo-8 calcium fluorescence; inhibition, % at 5 µM; 0.43% of 330,000 active; AID 434989, 2010;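 active = inhibition above its plate's threshold, mean inhibition of all tested compounds on the plate plus 3 SD, cut at about 37% in these data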;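 also: 0% = orexin A challenge wells and 100% = SB-334867-A antagonist wells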
OX1R antag-2: antagonists of human orexin 1 receptor (OX1R); Orexin/Hypocretin receptor type 1 (Homo sapiens), O43613; OX1R-expressing cells, FRET antagonist read-out; inhibition, % at 6.6 µM; 1.8% of 330,000 active; AID 485270, 2010; in the data active = inhibition mostly above about 38%, no sharp cut-off; inactive = mostly below about 40%;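 also: 0% = agonist challenge alone and 100% = reference antagonist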
CHO parental Ca: ATP-evoked calcium signal inhibitors, parental CHO, primary screen, counter-screen for OX1R antagonist project, cell-based, fluorescence, Fluo-8 calcium dye. parental CHO-K1, ATP-induced calcium, Fluo-8 fluorescence. inhibition, % at 5.6 µM. 0.63% of 330,000 active;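 active = inhibition above that plate's mean sample inhibition plus 3 SD, cut at about 26% in these data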;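 also: 0% = ATP-challenged DMSO wells and 100% = DMSO wells without ATP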
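Test system: untransfected parental CHO cell line; also added: ATP stimulus; dosing: 5.6 µM, single dose; signal: calcium-sensitive Fluo-8 fluorescence; measure: percent inhibition of ATP-evoked calcium rise, normalized to controls; benchmarks: low control ATP plus DMSO, high control DMSO only; replication: one well per compound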
* hit, by the source's call. Rows were chosen to be rich in hits. Some 2.6% of all compounds tested hit in one or more screens of this group.

SMILES	OXTR potentiator	V1R ag counter	OXTR agonist	OX1R antag-1	OX1R antag-2	CHO parental Ca
O=S(=O)(c1ccccc1)N1CCCc2ccccc21	-4	-1	-2	-14	17	3
CCC1CCCCN1S(=O)(=O)c1ccc(C(=O)Nc2nnc(-c3ccccc3Cl)o2)cc1 (stereo not given)	-1	0	-1	-36	8	-8
C[C@@H]1C=CC(=O)O[C@@H]1c1ccc(Cl)cc1	-5	1	0	-10	27	-7
CN(c1ccccc1)S(=O)(=O)c1ccc(Cl)c(C(=O)NCc2ccccc2CN2CCCC2)c1	-4	0	0	-25	10	-30
CCOC(=O)c1cccc(NC(=O)C2CCCN2S(=O)(=O)c2cccc3cccnc23)c1 (stereo not given)	-1	1	0	-23	34	-10
COc1ccccc1N1C(=O)CC(Nc2ccc(N3CCOCC3)cc2)C1=O (stereo not given)	-10	1	0	-18	71*	5
COc1ccccc1C(=O)Nc1nnc(-c2ccccc2)s1	-16	0	-1	-20	51*	-22
COc1cc(/C=N/NC(=O)CSc2cc(C)c(Br)cc2C)ccc1O	-24	6	12	7	48*	8
CC(=O)Nc1ccc(NC(=O)c2cc([N+](=O)[O-])cc([N+](=O)[O-])c2)cc1	-2	0	-1	-9	57*	-5
O=C1/C(=C\c2ccc(Br)o2)SC(=Nc2ccccc2)N1c1ccccc1	-13	0	-1	-16	62*	-15
CCOc1ccc(N=Nc2c(=O)[nH]n3c(=O)cc(C)[nH]c23)cc1	-11	0	-3	-2	59*	-13
Cc1nnc(SCC(=O)c2ccc(C(C)C)cc2)s1	-13	0	-1	-21	16	-11
COCc1ccc(CN2CCC(C(=O)Nc3cccc(-c4cccc(Cl)c4)c3)CC2)o1	-16	28*	23*	74*	12	61*
COc1cccc(/C=N/Nc2nnc(C)n2N)c1O	0	0	1	5	71*	-1
CC1CCCCN1C(=S)NCCc1ccccc1 (stereo not given)	-12	0	6	-17	16	-7
Cc1ccc(S(=O)(=O)/N=C2/C=C(C3C(=O)CC(C)(C)CC3=O)C(=O)c3ccccc32)cc1	-3	0	0	-11	63*	-12
O=C(NCC(c1ccc(F)cc1)N1CCOCC1)c1nn(-c2ccccc2)c(=O)c2ccccc12 (stereo not given)	-7	1	0	-1	9	-15
O=c1[nH]nc(Cc2ccc(-c3cccc(Cl)c3)o2)c2ccccc12	-18	3	3	55*	71*	38
Cc1cc(C)nc(SCc2nc(N)nc(-c3ccccc3O)n2)n1	-3	1	1	12	55*	-13
CCOc1ccc(S(=O)(=O)N(C(=O)c2ccco2)c2cc3sc(=O)oc3c3ccccc23)cc1	-13	0	-1	69*	6	82*
CCCCn1c(N)c(N(CCC(C)C)C(=O)c2ccc([N+](=O)[O-])s2)c(=O)[nH]c1=O	-4	0	-2	-41	37*	-22
O=C(Nc1cccc(NC(=O)c2ccco2)c1)c1ccccc1	-3	1	2	-21	16	-21
C#CCn1c(S(=O)(=O)Cc2ccc(F)cc2)nc(-c2ccccc2)c1-c1ccccc1	-8	2	1	-20	40*	-19
Cc1nn(Cc2ccccc2)c(C)c1NC(=O)c1ccc([N+](=O)[O-])cc1[N+](=O)[O-]	2	1	0	-13	45*	-3
Cn1ccnc1CN1CCCCC1C(=O)Nc1ccc(Oc2cccnc2)cc1 (stereo not given)	-12	1	1	-3	9	-9
SMILES	OXTR potentiator	V1R ag counter	OXTR agonist	OX1R antag-1	OX1R antag-2	CHO parental Ca
O=C(Nc1ccccc1)c1ccc2nc(-c3ccco3)c(-c3ccco3)nc2c1	-9	-1	-1	71*	102*	-24
COc1ccc(-c2nc(CS(=O)CC(=O)NCc3ccc4c(c3)OCO4)c(C)o2)cc1OC (stereo not given)	-7	0	0	-9	7	-27
Clc1ccc(/C=C/c2nc3ccccc3[nH]2)cc1	-1	-1	-2	-20	24	-20
O=[N+]([O-])c1ccc(NC(=S)NCCc2ccc(F)cc2)cc1	-9	6	10	48*	65*	34*
COc1ccc(OC)c(NC(=O)c2cc(S(=O)(=O)NCc3ccco3)ccc2F)c1	-1	-1	-1	25	23	-15
Cc1cccc(C)c1NC(=O)c1sccc1SCc1cccc(C(F)(F)F)c1	-10	4	4	37*	31	53*
CC1=C(C(=O)Nc2ccc(C(=O)NCCCN3CCCCC3)cc2)SCCO1	4	0	0	-21	7	-8
O=C(O)/C=C\c1cn(-c2ccccc2)nc1-c1cc2ccccc2o1	-14	3	5	15	76*	10
O=C(CCCCCN1C(=O)c2cccc3cccc(c23)C1=O)NCCO	-6	0	-1	-9	52*	-11
CN(C)c1ccc(/C=C2\Oc3ccc(C#Cc4cccc(N)c4)cc3C2=O)cc1	-13	41*	41*	45	8	20
CCn1nnc2cc(C(=O)N3CCC(C(=O)OC)CC3)ccc21	-7	2	2	-10	3	-10
Cc1ccc(CNc2ccc([N+](=O)[O-])cc2C(N)=O)cc1	-6	-1	-1	2	21	-17
COCCN(CCOC)C(=O)COC(=O)c1cc([N+](=O)[O-])ccc1Cl	-7	1	-1	-4	48*	-11
C#CCOCCOCCOCCNc1nc(N2CCOCC2)nc(N2CCN(C(=O)CCCCCCCCCCNC(=O)[C@@H]([C@H](C)CC)n3cc(CCCCCN)nn3)CC2)n1	1	0	0	-32	38	-21
O=C1N[C@@H](c2ccccc2)COC(=O)[C@H](Cc2ccc(F)cc2)CC/C=C/C[C@H]1CC(=O)N(CCO)Cc1ccccc1	-8	1	1	-7	4	-17
